Rows were chosen to be rich in hits. Some 3.9% of all compounds tested hit in one or more screens of this group.
SR-BI DiI-HDL act – activators of SR-BI mediated DiI-HDL uptake, primary screen, ldlA[mSR-BI] CHO cells, DiI fluorescence. 3 h; 100 = double the neutral-control signal. activation, % at 12.5 µM. actives 0.096% (n = 320,000). AID 504775, 2011;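 active = mean replicate activation of at least 60% and every replicate at or above 60%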
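Test system: SR-BI-overexpressing, LDLR-lacking CHO cells. Measured by: DiI fluorescence, bottom read. Medium: Ham's F12 with 0.5% BSA, HEPES 25 mM, pH 7.4. Timing: 3 h uptake period with compound, 37 °C.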
HIF activator – HIF pathway transcriptional activators, primary screen, cell-based, U2OS HRE-luciferase, luminescence; U2OS HRE-luciferase reporter; normalized: DMSO 0%, desferrioxamine 100%; activation, % at 7.5 µM (by protocol); actives 0.32% (n = 300,000); AID 1910, 2009;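 active = mean activation of at least 10% of the iron chelator positive control signal, with at least half of replicates also reaching 10%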
SR-BI DiI inh – inhibitors of SR-BI mediated HDL lipid uptake, primary screen, ldlA[mSR-BI] cells, fluorescence, single point. ldlA[mSR-BI] CHO cells, DiI-HDL uptake fluorescence, 3 h. inhibition, % at 12.5 µM. actives 0.96% (n = 320,000). Scavenger receptor class B member 1 (Mus musculus), Q61009;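 active = mean replicate inhibition of at least 70% and a set share of replicates each scoring 70 or more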
ABCB6 inh 2 – ABCB6 transporter inhibitors, primary screen, K562-ABCB6 cells, flow cytometry, MLPCN library. K562-ABCB6 porphyrin accumulation, 1 h; active compounds read low. fluorescence ratio to DMSO, % at 10 µM. actives 0.19% (n = 360,000). AID 602162, 2011;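 active = fluorescence ratio to DMSO below 75%, the collection mean minus 3 SD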;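 also: signal is porphyrin accumulated inside mitochondria; lower ratio means ABCB6 inhibition with less porphyrin fluorescence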
Target sequence (Q9NP58 whole entry, looked up): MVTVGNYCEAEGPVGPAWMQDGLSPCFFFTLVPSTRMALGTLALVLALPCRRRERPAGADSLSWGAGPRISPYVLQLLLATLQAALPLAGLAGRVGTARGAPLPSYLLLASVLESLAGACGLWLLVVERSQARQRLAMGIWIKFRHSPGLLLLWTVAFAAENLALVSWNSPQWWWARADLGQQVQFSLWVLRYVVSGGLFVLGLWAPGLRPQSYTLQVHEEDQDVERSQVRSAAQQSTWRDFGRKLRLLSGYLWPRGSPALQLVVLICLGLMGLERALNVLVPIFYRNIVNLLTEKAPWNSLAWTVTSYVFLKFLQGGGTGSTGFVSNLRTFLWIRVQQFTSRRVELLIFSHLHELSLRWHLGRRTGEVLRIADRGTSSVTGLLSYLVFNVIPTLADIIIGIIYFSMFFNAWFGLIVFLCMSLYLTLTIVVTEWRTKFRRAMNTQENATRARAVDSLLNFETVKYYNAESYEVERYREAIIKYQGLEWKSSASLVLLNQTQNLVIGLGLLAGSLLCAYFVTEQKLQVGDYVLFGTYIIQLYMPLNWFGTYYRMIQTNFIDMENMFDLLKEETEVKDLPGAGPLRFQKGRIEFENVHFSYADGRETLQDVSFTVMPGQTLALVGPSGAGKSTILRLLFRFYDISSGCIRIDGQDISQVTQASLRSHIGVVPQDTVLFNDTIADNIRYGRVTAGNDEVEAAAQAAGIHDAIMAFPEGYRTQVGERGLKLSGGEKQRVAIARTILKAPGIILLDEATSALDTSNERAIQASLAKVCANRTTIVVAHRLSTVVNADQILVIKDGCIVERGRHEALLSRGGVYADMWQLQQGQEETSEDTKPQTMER
AHR activator – AHR activators, primary screen, cell-based, luminescence, luciferase reporter, human | Aryl hydrocarbon receptor (Homo sapiens), P35869 | actives 2.5% (n = 320,000) | AHR-responsive luciferase reporter cells | activation, % at 5 µM | AID 2796, 2010; in the data active = activation above about 47%
FXN GAA850 act – FXN promoter activators, primary screen, cell-based, luciferase luminescence, HEK293 lucGAA850 | HEK293 lucGAA850 FXN promoter luciferase reporter, 24 h; percent of 10 µM SAHA response | activation, % at 6 µM | actives 0.56% (n = 360,000) | AID 540364, 2011;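 active = activation above the average of all compounds screened plus 3 SD, cutoff fixed separately per campaign, cut at about 7.5% in these data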
AHR act confirm – AHR activators, confirmation, cell-based, luminescence, luciferase reporter, human | shares compounds with AHR activator | human cells, AHR-responsive luciferase reporter | activation, % at 9 µM | actives 87% (n = 2,300) | AID 2845, 2010; in the data active = activation above about 49%;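 also: HepG2 hepatoma cells carrying a DRE-driven firefly luciferase reporter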
PXR counter – human PXR activators, counter-screen for AHR activator project, cell-based, luciferase luminescence; actives 88% (n = 2,300); shares compounds with AHR activator; cell-based PXR reporter; activation, % at 11.6 µM; AID 434939, 2010; in the data active = activation above about 11%;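 also: human hepatoma DPX-2 cells expressing full-length human PXR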
Of the large screens only hits and unclear results are named; the others gave an inactive call (follow-up assays come after a bar, where shown).

O=C(N/N=C/c1ccsc1)c1c[nH]c2ccccc12	AHR activator 127.8 | AHR act confirm 114.8 | PXR counter 21.9
CCC(CO)NCc1ccccc1OC(C)C (centres undefined)	none (no result: SR-BI DiI-HDL act, SR-BI DiI inh)
COc1ccc2c(c1)C(=NNc1ccc(C(=O)O)cc1)c1cc(OC)ccc1-2	AHR activator 86 | AHR act confirm 108 | PXR counter 11
COc1cc(/C=C/C(=O)Nc2ccncc2)cc(OC)c1OC	none
Cn1c(=O)c(-c2ccccc2)nn2c3ccccc3nc12	AHR activator 109.6 | AHR act confirm 130.8 | PXR counter 18.8
COc1ccc(NC(=O)c2ccccc2Oc2ccccc2)c(OC)c1	none
CCSc1nc2c(c(=O)[nH]c(=O)n2C)n1C	none
C/C(=N\NC(=S)Nc1ccc(F)cc1)c1ccc2c(c1)OCCO2	AHR activator 137 | AHR act confirm 84 | PXR counter 14
Cc1c(C(=O)N2c3ccccc3CC2C)oc2ccccc12 (centres undefined)	AHR activator 85 (no result: SR-BI DiI-HDL act) | AHR act confirm 74 | PXR counter 28
O=C(NCC1CCCO1)c1cn(Cc2ccccc2)nc1-c1ccc(Cl)cc1 (centres undefined)	none (no result: HIF activator)
c1ccc(Nc2nc(-c3cccnc3)cs2)nc1	AHR activator 166 | AHR act confirm 74 | PXR counter 41
CC(=O)c1coc2c1cc(O)c1ccccc12	none
CCn1c(Cc2ccccc2)nnc1SCC(=O)NC1CC1	none
Cc1cccc(NC(=O)c2cnc3scc(C)n3c2=O)c1	AHR activator 79 | AHR act confirm 96 | PXR counter 57
c1ccc2c(c1)CCN(c1nc3cc4c(cc3s1)OCO4)C2	AHR activator 103.2 | AHR act confirm inactive | PXR counter 34.7
COc1ccc(Cl)cc1C(=O)NCCS(=O)(=O)N1CCN(c2ccccc2F)CC1	none
O=C(NC(=S)Nc1ccc(Br)cn1)c1cccs1	AHR activator 84 | AHR act confirm 116 | PXR counter 16
O=C(Cn1ccn(-c2ccc(F)c(F)c2)c(=O)c1=O)NCCc1ccccc1	none
CCOC(=O)c1c(/N=C/c2ccc(OC)cc2O)sc2c1CCN(C)C2	none
O=C(Nc1ccc(Cl)cc1)c1sccc1-n1cccc1	AHR activator 138 | AHR act confirm 145 | PXR counter 28
COc1ccc(-c2nc(CN3CCCC(C(=O)NC4CCCC4)C3)c(C)o2)cc1 (centres undefined)	none
CCn1c(C(C)NC(=O)c2ccccc2C)n[nH]c1=S (centres undefined)	none
O=S(=O)(Nc1ccc(-c2nc3cccnc3s2)cc1)c1cccs1	AHR activator 95 | AHR act confirm 98 | PXR counter 29
Cc1noc(C)c1CSCC(=O)Nc1cc(S(=O)(=O)N2CCCCC2)ccc1OC(C)C	none
O=c1oc(CCCO)cc2ccc(C#Cc3cccnc3)cc12	AHR activator 87.8 (no result: HIF activator) | AHR act confirm 75.6 | PXR counter 18.3
COC(=O)c1cc(C)[nH]c2c(C)cc3nc4ccccc4c3c12	AHR activator 95.1 | AHR act confirm 99.7 | PXR counter 156.4
S=c1[nH]nc(-c2cc(-c3ccco3)[nH]n2)n1-c1ccccc1	AHR activator 88 | AHR act confirm 96 | PXR counter 18
Fc1ccc(-c2csc(Nc3ccccn3)n2)cc1	AHR activator 83 | AHR act confirm 107 | PXR counter 18
CCOC(=O)C1CCN(C2CCN(C(=O)c3oc4c(F)cccc4c3C)CC2)CC1	none
Cc1n[nH]c(C)c1N=Nc1ccc(Br)cc1	AHR activator 131.7 | AHR act confirm 123.1 | PXR counter 20.2
COc1ccc(-c2csc(-n3ncc(-c4ccccn4)c3N)n2)cc1	none
Clc1ccc(C2=NN=C3COc4ccccc4N3C2)cc1	AHR activator 87.8 | AHR act confirm 117.7 | PXR counter 23.9
S=C(NCc1ccc2[nH]c3c(c2c1)CCCC3)Nc1ccccc1	AHR activator 112 | AHR act confirm 71 | PXR counter 36
COc1ccc(N=Nc2nc3cc(Br)c(Br)cc3n2C)c(OC)c1	AHR activator 83 (no result: HIF activator) | AHR act confirm 57 | PXR counter 18
COCCn1c(NCc2ccccc2)nc2c1c(=O)[nH]c(=O)n2C	none
CSc1nsc2nc(=O)c(/C=C3\C(C)=Nc4ccc(C)cc43)c(N)n12	none
CCn1cnc2cc(NCc3ccc(Cl)cc3)ccc21	AHR activator 99 | AHR act confirm 98 | PXR counter 32
Cc1ccc(CS(=O)Cc2ccc(C(=O)N3CCN(C4CCCCC4)CC3)o2)cc1 (centres undefined)	none
O=C1CN(C(=O)c2ccccc2)C(c2ccc(F)cc2)c2cc(Br)ccc2N1 (centres undefined)	none
COn1c(-c2ccc(C)cc2)nc2ncccc21	none
Cc1csc2ncc(C(=O)Nc3ccon3)c(=O)n12	AHR activator 120 | AHR act confirm 115 | PXR counter 12
N#CCCCSc1ncccc1-c1nc2ccccc2[nH]1	none
Cc1c(O)ccc2c(CC(=O)N[C@@H](Cc3ccccc3)C(=O)O)cc(=O)oc12	none (no result: AHR activator)
O=C(Nc1ccc(OC(F)(F)F)cc1)c1ccc2nc[nH]c2c1	AHR activator 95.8 | AHR act confirm 136.5 | PXR counter 12.4
COc1ccc(C(=O)O/N=C(\N)c2ccccc2)c(OC)c1	AHR activator 97 (no result: SR-BI DiI-HDL act, SR-BI DiI inh) | AHR act confirm 56 | PXR counter inactive
Cn1nnnc1SCC(=O)Nc1ccc2c(c1)OCO2	AHR activator 103.0 | AHR act confirm 114.8 | PXR counter 16.5
Clc1ccc2nc(-c3ccc(Cl)nc3)[nH]c2c1	AHR activator 87.1 | AHR act confirm 137.9 | PXR counter inactive
COc1ccc(NC(=O)c2sc3nc(-c4cccnc4)ccc3c2N)cc1	SR-BI DiI inh inconclusive
CCCC(=O)NC(c1cccc([N+](=O)[O-])c1)c1ccc2cccnc2c1O (centres undefined)	none (no result: SR-BI DiI-HDL act, HIF activator, SR-BI DiI inh, AHR activator)
OCCNCc1cc(Br)ccc1OCc1ccccc1Cl	AHR activator 119.5 | AHR act confirm 85.5 | PXR counter 39.6
